Results on 23 molecules are retold here after ChEMBL document CHEMBL3243948, “Vitamin B6 antagonists obtained by replacing or modifying the 2-methyl group” (J Med Chem, 1977).

The source made the active and inactive calls. No cut-off for these calls is given here.

Broadly, the Ki is a dissociation constant, usually derived from enzyme kinetics or from competition with a known ligand. A low value points to a stronger hold on the target.

Assay [1] deals with TA3. Description: Growth inhibition of mouse TA3 cells in presence of 10^-7 M pyridoxal. Format: functional. The essentials: (§1)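 Mouse mammary adenocarcinoma TA3 cells cultured in Eagle's medium with minimal pyridoxal (1 X 10^-7 M) to sustain growth. Compounds were scored for inhibition of growth.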
In assay [2] the test system is TA3. Description: Growth inhibition of mouse TA3 cells in presence of 10^-5 M pyridoxal. Format: functional. The essentials:
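TA3 mouse mammary adenocarcinoma cells grown in complete Eagle's medium, which holds a higher pyridoxal level than the minimal medium. Compounds were tested for growth inhibition.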

A further assay has as its target T1, Pyridoxal kinase (Homo sapiens, UniProt O00764).
T1 sequence (O00764 whole entry): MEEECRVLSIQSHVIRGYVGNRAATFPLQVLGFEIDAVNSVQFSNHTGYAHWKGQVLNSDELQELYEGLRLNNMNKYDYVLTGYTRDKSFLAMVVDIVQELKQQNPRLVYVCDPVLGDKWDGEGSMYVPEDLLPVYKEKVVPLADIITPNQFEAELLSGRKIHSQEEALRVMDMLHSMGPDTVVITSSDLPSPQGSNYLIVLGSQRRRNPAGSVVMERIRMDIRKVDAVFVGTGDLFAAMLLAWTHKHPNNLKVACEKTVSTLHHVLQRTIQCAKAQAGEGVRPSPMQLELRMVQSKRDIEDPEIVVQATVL
Description: Competitive inhibition of pyridoxal phosphokinase (unknown origin). The essentials: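 Inhibitor tested against pyridoxal phosphokinase-catalysed phosphorylation of pyridoxal (substrate). Ki derived from competitive kinetics.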

The subject of assay [3] is TA3. Description: Growth inhibition of mouse TA3 cells at 1 X 10^-4 M in presence of 10^-7 M pyridoxal. Format: functional, cell-based.
Assay [4] relates to TA3. Nature of the assay: Growth inhibition of mouse TA3 cells in presence of 10^-7 M pyridoxal relative to control. The assay is classed as functional. The gist of the method: as §1
The mark [5] stands for this setting: Mus musculus, TA3, read-out: ID50 (the source's name).

`OCc1cnc(Cl)c(O)c1CO`: in the assay with TA3 [1], the ID50 is 4.5 ×10⁻⁵ M. In addition, the “growth inhibition (GI)” value in the assay on TA3 [2] is “inactive”. The same molecule displayed an inhibitory constant (Ki) at Pyridoxal kinase of 24 µM.
Take `Br.COC(=O)N(C)c1ncc(CO)c(CO)c1OCc1ccccc1`: in the assay on TA3 [1], the ID50 was 1.6 ×10⁻⁴ M.
With `N/N=C/c1ncc(CO)c(CO)c1O`, the ID50 in the assay on TA3 [1] is 2.3 ×10⁻⁴ M.
Consider `OCc1cnc(F)c(O)c1CO`, for which the ID50 in the assay on TA3 [1] is given as over 1 ×10⁻⁴ M.
On the same count and under the same terms, the same measure for `CC1(C)OCc2cnc(CCl)c(OCc3ccccc3)c2CO1.Cl`: 12 ×10⁻⁵ M.
In the case of `CCOC(=O)c1cncc(OC)c1C(=O)OCC`, the “growth inhibition (GI)” value in the assay with TA3 [3] was “inactive”.
Take `Cl.Nc1ncc(CO)c(CO)c1O`: the ID50 in the assay on TA3 [1] turned out to be 1.25 ×10⁻⁵ M. Also, the “growth inhibition (GI)” value with TA3 [2] was “inactive”.
Regarding `O=Cc1ncc(CO)c(CO)c1O`, the ID50 with TA3 [1] stood at 1.7 ×10⁻⁴ M.
`COc1c(C)ncc(CO)c1CO`: the “growth inhibition (GI)” value with TA3 [3] was “inactive”.
For the molecule `O=C(SCc1ncc(CO)c(CO)c1OCc1ccccc1)c1ccccc1`, the ID50 in the assay on TA3 [1] came out at 3 ×10⁻⁵ M.
Consider `OCc1cnc(/C=N/N=C/c2ncc(CO)c(CO)c2O)c(O)c1CO`, for which the figures for the ID50 in the assay with TA3 [1] and in the assay on TA3 [2] were 1.6 ×10⁻⁵ M and 1.1 ×10⁻⁵ M, respectively.
Turning to `Cn1c(=O)oc2c(CO)c(CO)cnc21`, in the assay with TA3 [1], the ID50 is recorded as over 1 ×10⁻⁴ M.
On to `CNc1ncc(CO)c(CO)c1O.Cl`, for which the “growth inhibition (GI)” value in the assay on TA3 [4] was 15%. In addition, the ID50 in the assay with TA3 [1] stood at 1 ×10⁻⁴ M.
Consider `COc1cncc(CO)c1CO`, for which, in the assay on TA3 [3], the “growth inhibition (GI)” value was “inactive”.
On to `NC(=O)c1ncc(CO)c(CO)c1O`, for which the “growth inhibition (GI)” value in the assay on TA3 [4] was found to be 40%. Moreover, in the assay on TA3 [1], the ID50 is recorded as 1 ×10⁻⁴ M.
As to `COc1cncc(C(=O)O)c1C(=O)O`, the “growth inhibition (GI)” value in the assay with TA3 [3] was “inactive”.
For `O=C(O)c1ncc(CO)c(CO)c1O`, the ID50 with TA3 [1] was over 1 ×10⁻⁴ M.
With `COc1cncc2c1C(=O)OC2=O`, in the assay with TA3 [3], the “growth inhibition (GI)” value was “inactive”.
Regarding `COC(=O)c1cncc(OC)c1C(=O)OC`, the “growth inhibition (GI)” value in the assay with TA3 [3] is “inactive”.
Regarding `C#Cc1ncc(CO)c(CO)c1O`, the inhibitory constant (Ki) at Pyridoxal kinase is 105 µM.
As for `C=Cc1ncc(CO)c(CO)c1O`, the IC50 in the assay with TA3 [1] (setting [5]) and in the assay with TA3 [2] (setting [5]) was 9.4 µM each time.
`NCc1ncc(CO)c(CO)c1O`: the “growth inhibition (GI)” value with TA3 [4] stood at 25%. For the same molecule, in the assay with TA3 [1], the ID50 was 1 ×10⁻⁵ M.
Turning to `COc1c(C(=O)O)ncc(C(=O)O)c1C(=O)O`, the “growth inhibition (GI)” value with TA3 [3] was “inactive”.
